The source made the active and inactive calls. The rule behind the calls is not given here.
Tests used:
MCF7 [1] = assay: Increase in endogenous C24:1-ceramide level in human MCF7 cells at 10 uM after 5 mins; format: functional, cell-based
Procedure, shortened: (§1)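 MCF7 cells grown in RPMI 1640 with 10% FCS at 37 °C in 5% CO2. Seeded near 50% density and treated 24 h later with compound in ethanol (0.1% final); controls got ethanol alone. Cells washed in cold PBS and extracted. Cer species, Sph and S1P measured by HPLC-MS/MS (C8 column, positive-ion MRM) against internal standards and calibration curves. Results given as pmol/nmol phospholipid phosphate, relative to ethanol controls.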

MCF7 [2] = assay: Increase in endogenous C16-ceramide level in human MCF7 cells at 1 uM after 24 hrs; format: functional, cell-based
Procedure, shortened: (§2)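 MCF7 cells grown in RPMI 1640 with 10% FCS at 37 °C, 5% CO2. Seeded at ~50% density (1×10^6 cells), treated 24 h later with compounds in ethanol (0.1% final); controls got ethanol only. Cells washed in cold PBS and lipids extracted. Cer species and Sph quantified by HPLC-MS/MS (MRM, positive ion) against internal standards and calibration curves. Values given as pmol/nmol phospholipid and compared with ethanol controls.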

MCF7 [3] = assay: Increase in endogenous C18-ceramide level in human MCF7 cells at 1 uM after 24 hrs; format: functional, cell-based; procedure, shortened: as §2
MCF7 [4] = assay: Increase in endogenous C24-ceramide level in human MCF7 cells at 10 uM after 5 mins; format: functional, cell-based; procedure, shortened: as §2
MCF7 [5] = assay: Increase in endogenous C14-ceramide level in human MCF7 cells at 10 uM after 5 mins; format: functional, cell-based; procedure, shortened: as §2
MCF7 [6] = assay: Increase in endogenous C16-ceramide level in human MCF7 cells at 10 uM after 5 mins; format: functional, cell-based; procedure, shortened: as §2
MCF7 [7] = assay: Inhibition of acid ceramidase in human MCF7 cells assessed as enzyme degradation at 10 uM after 5 hrs; format: cell-based
MCF7 [8] = assay: Inhibition of endogenous sphingosine level in human MCF7 cells at 10 uM after 2.5 hrs; format: functional, cell-based; procedure, shortened: as §1
MCF7 [9] = assay: Increase in endogenous C14-ceramide level in human MCF7 cells at 1 uM after 24 hrs; format: functional, cell-based; procedure, shortened: as §2
MCF7 [10] = assay: Decrease in endogenous sphingosine level in human MCF7 cells at 1 uM after 24 hrs; format: functional; set-up: scale not given: the % may be the effect or the level left; procedure, shortened: as §2
MCF7 [11] = assay: Increase in endogenous C14-ceramide level in human MCF7 cells at 10 uM after 2.5 hrs; format: functional; procedure, shortened: as §2
MCF7 [12] = assay: Increase in endogenous C16-ceramide level in human MCF7 cells at 10 uM after 2.5 hrs; format: functional; procedure, shortened: as §2
MCF7 [13] = assay: Decrease in endogenous sphingosine level in human MCF7 cells at 10 uM within 5 mins; format: functional; set-up: scale not given: the % may be the effect or the level left; procedure, shortened: as §2
MCF7 [14] = assay: Increase in endogenous C18-ceramide level in human MCF7 cells at 10 uM after 2.5 hrs; format: functional; procedure, shortened: as §2
MCF7 [15] = assay: Increase in endogenous ceramide level in human MCF7 cells at 1 uM after 24 hrs; format: functional; procedure, shortened: as §1
MCF7 [16] = assay: Increase in endogenous C18-ceramide level in human MCF7 cells at 10 uM after 5 mins; format: functional, cell-based; procedure, shortened: as §2
MCF7 [17] = assay: Increase in endogenous C24:1-ceramide level in human MCF7 cells at 10 uM after 1 to 2.5 hrs; format: functional, cell-based; procedure, shortened: as §1
MCF7 [18] = assay: Increase in endogenous C24-ceramide level in human MCF7 cells at 10 uM after 1 to 2.5 hrs; format: functional, cell-based; procedure, shortened: as §2
MCF7 [19] = assay: Increase in endogenous ceramide level in human MCF7 cells at 50 uM after 24 hrs; format: functional; procedure, shortened: as §1
MCF7 [20] = assay: Decrease in endogenous sphingosine level in human MCF7 cells upto 10 uM after 48 hrs; format: functional; set-up: scale not given: the % may be the effect or the level left; procedure, shortened: as §2
MCF7 [21] = assay: Increase in endogenous sphingosine level in human MCF7 cells at 10 uM after 24 hrs; format: functional; procedure, shortened: as §1
MCF7 [22] = assay: Increase in endogenous C16-ceramide level in human MCF7 cells at 50 uM after 24 hrs; format: functional; procedure, shortened: as §2
MCF7 [23] = assay: Increase in endogenous sphingosine level in human MCF7 cells upto 10 uM after 24 hrs; format: functional, cell-based; procedure, shortened: as §1
MCF7 [24] = assay: Growth inhibition of human MCF7 cells after 48 hrs; format: functional, cell-based
MCF7 [25] = assay: Decrease in endogenous sphingosine level in human MCF7 cells at 50 uM after 24 hrs; set-up: scale not given: the % may be the effect or the level left
MCF7 [26] = assay: Increase in endogenous sphingosine level in human MCF7 cells at 10 uM after 1 to 2.5 hrs; format: functional, cell-based; procedure, shortened: as §1
MCF7 [27] = assay: Increase in endogenous C24:1-ceramide level in human MCF7 cells upto 5 uM after 24 hrs; format: functional, cell-based; procedure, shortened: as §1
MCF7 [28] = assay: Increase in endogenous ceramide level in human MCF7 cells at >25 uM after 24 hrs; format: functional, cell-based; procedure, shortened: as §1
MCF7 [29] = assay: Decrease in endogenous C16-ceramide level in human MCF7 cells upto 5 uM after 24 hrs; format: functional, cell-based; procedure, shortened: as §2
MCF7 [30] = assay: Decrease in endogenous C24-ceramide level in human MCF7 cells upto 5 uM after 24 hrs; format: functional, cell-based; procedure, shortened: as §2
MCF7 [31] = assay: Decrease in endogenous C24:1-ceramide level in human MCF7 cells at 10 uM; set-up: scale not given: the % may be the effect or the level left
MCF7 [32] = assay: Decrease in endogenous C24-ceramide level in human MCF7 cells at 10 uM after 24 hrs; format: functional; set-up: scale not given: the % may be the effect or the level left; procedure, shortened: as §2
MCF7 [33] = assay: Decrease in endogenous sphingosine level in human MCF7 cells upto 50 uM after 24 hrs; format: functional, cell-based; procedure, shortened: as §2
MCF7 [34] = assay: Decrease in endogenous sphingosine level in human MCF7 cells upto 5 uM after 24 hrs; format: functional, cell-based; procedure, shortened: as §2
MCF7 [35] = assay: Decrease in endogenous C16-ceramide level in human MCF7 cells at 10 uM after 24 hrs; format: functional; set-up: scale not given: the % may be the effect or the level left; procedure, shortened: as §2
MCF7 [36] = assay: Decrease in endogenous sphingosine level in human MCF7 cells at >2.5 uM after 24 hrs; format: functional, cell-based; procedure, shortened: as §2
MCF7 [37] = assay: Decrease in endogenous sphingosine level in human MCF7 cells at 50 uM after 24 hrs; format: functional; set-up: scale not given: the % may be the effect or the level left; procedure, shortened: as §2
MCF7 [38] = assay: Increase in endogenous C16-ceramide level in human MCF7 cells at 10 uM after 1 to 2.5 hrs; format: functional; procedure, shortened: as §2
MCF7 [39] = assay: Increase in endogenous C24:1-ceramide level in human MCF7 cells at 50 uM after 24 hrs; format: functional; procedure, shortened: as §1
MCF7 [40] = assay: Increase in endogenous ceramide level in human MCF7 cells at more than 5 uM after 24 hrs; format: functional, cell-based; procedure, shortened: as §1
MCF7 [41] = assay: Increase in endogenous C24-ceramide level in human MCF7 cells at 50 uM after 24 hrs; format: functional; procedure, shortened: as §1
MCF7 [42] = assay: Increase in endogenous ceramide level in human MCF7 cells at 10 to 50 uM after 24 hrs; format: functional, cell-based; procedure, shortened: as §1
MCF7 [43] = assay: Decrease in endogenous sphingosine level in human MCF7 cells at 10-50 uM after 24 hrs; format: functional, cell-based; procedure, shortened: as §2

## CCCCCCCCCCCCCCN[C@H](C)[C@@H](O)c1ccccc1.Cl
MCF7 [1]
  Activity: inactive
MCF7 [2]
  Activity: Active
MCF7 [3]
  Activity: Active
MCF7 [4]
  Activity: inactive
MCF7 [5]
  Activity: Active
MCF7 [6]
  Activity: Active
MCF7 [7]
  Activity: Active
MCF7 [8]
  Activity: Active
MCF7 [9]
  Activity: Active
MCF7 [10]
  Activity: 80%
MCF7 [11]
  Activity: 430%
MCF7 [12]
  Activity: 330%
MCF7 [13]
  Activity: 25%
MCF7 [14]
  Activity: 260%
MCF7 [15]
  Activity: 180%
MCF7 [16]
  Activity: Active

## CCCCCCCCCCCCNC(=O)N[C@H](C)[C@@H](O)c1ccccc1
MCF7 [17]
  Activity: Active
MCF7 [18]
  Activity: Active
MCF7 [19]
  Activity: 180%
MCF7 [20]
  Activity: 25%
MCF7 [21]
  Activity: 140%
MCF7 [22]
  Activity: Active
MCF7 [23]
  Activity: Active
MCF7 [24]
  Activity: Active
MCF7 [25]
  Activity: 25%
MCF7 [26]
  Activity: Active

## CCCCCCCCCCCCCC(=O)N[C@H](C)[C@@H](O)c1ccccc1
MCF7 [27]
  Activity: Active
MCF7 [28]
  Activity: Active
MCF7 [29]
  Activity: Active
MCF7 [30]
  Activity: Active
MCF7 [31]
  Activity: 30%
MCF7 [32]
  Activity: 30%
MCF7 [33]
  Activity: Active
MCF7 [34]
  Activity: Active
MCF7 [35]
  Activity: 30%
MCF7 [36]
  Activity: Active

## CCCCCCCCCCCCCC(=O)N[C@H](CO)[C@H](O)c1ccc([N+](=O)[O-])cc1
MCF7 [19]
  Activity: 300%
MCF7 [37]
  Activity: 50%
MCF7 [38]
  Activity: 120%
MCF7 [39]
  Activity: 380%
MCF7 [40]
  Activity: Active
MCF7 [22]
  Activity: 340%
MCF7 [31]
  Activity: 80%
MCF7 [41]
  Activity: 220%
MCF7 [24]
  Activity: Active
MCF7 [11]
  Activity: 120%
MCF7 [32]
  Activity: 80%
MCF7 [14]
  Activity: Active

## CCCCCCCCCCCCCC(=O)N[C@@H](C)[C@@H](O)c1ccccc1
MCF7 [42]
  Activity: inactive
MCF7 [43]
  Activity: inactive

— ChEMBL document CHEMBL1143123, “Novel analogs of D-e-MAPP and B13. Part 2: signature effects on bioactive sphingolipids” (2008)
